Activity calls are given as the source filed them. The calls are words filed in the database; no cut-off is given here.
Assays:
[1] = test system: Enterococcus faecalis; test: Antibacterial activity against vancomycin-susceptible Enterococcus faecalis JH2-2 assessed as change in CFU count at 1 times MIC after 30 to 90 mins; format: functional, organism-based
Method in brief: (§1)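 Exponentially growing cells, 10^5 CFU/ml in BHI at 37°C, exposed to 1× MIC antibiotic (daptomycin medium with 50 μg/ml free Ca2+) for 30, 60 and 90 min; viable counts by enumeration on BHI agar.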

[2] = test system: Enterococcus faecalis; test: Antibacterial activity against […] Enterococcus faecalis BM4316 assessed as dismorphic bacterial chains at 1 times MIC after 1 hr by confocal microscopy
[3] = test system: Enterococcus faecalis; test: Antibacterial activity against […] Enterococcus faecalis BM4275 assessed as change in CFU count at 1 times MIC after 30 to 90 mins; format: functional, organism-based; method in brief: as §1
[4] = test system: Enterococcus faecalis; test: Antibacterial activity against vancomycin-susceptible Enterococcus faecalis JH2-2 assessed as membrane potential/size ratio at 0.25 to 1 times MIC after 1 hr by flow cytometry
[5] = test system: Enterococcus faecalis; test: Antibacterial activity against […] Enterococcus faecalis BM4316 assessed as decrease in bacterial count at 4 times MIC after 180 mins using BHI broth; format: functional, organism-based
Method in brief: (§2)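 Exponential-phase suspension (10^5 CFU/ml) in BHI, 37°C, exposed to 4× MIC for 180 min alongside antibiotic-free control; daptomycin medium carried 50 μg/ml free Ca2+. Survivors counted on BHI agar; value is mean difference in log10 CFU/ml with versus without antibiotic, 4 independent experiments, mean ± SD.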

[6] = test system: Enterococcus faecalis; test: Antibacterial activity against […] Enterococcus faecalis BM4275 assessed as dismorphic bacterial chains at 1 times MIC after 1 hr by confocal microscopy
[7] = test system: Enterococcus faecalis; test: Antibacterial activity against […] Enterococcus faecalis BM4275 assessed as increase in cell size at 0.25 times MIC after 30 to 90 mins by flow cytometric analysis relative to control; format: functional, organism-based
Method in brief: (§3)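 10^5 CFU/ml exponential cells in BHI, 37°C, exposed to 0.25× or 1× MIC (daptomycin with 50 μg/ml free Ca2+) for 30, 60, 90 min, then diluted to ca. 10^4 CFU/ml in PBS. Flow cytometry forward scatter, log amplifiers, 5,000 events; % increase in size versus untreated control, triplicate, mean ± SD; Kruskal-Wallis then Mann-Whitney.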

[8] = test system: Enterococcus faecalis; test: Drug uptake in vancomycin-susceptible Enterococcus faecalis JH2-2 assessed as red-fluorescent bacteria at 1 times MIC after 1 hr by confocal microscopy
[9] = test system: Enterococcus faecalis; test: Antibacterial activity against […] Enterococcus faecalis BM4275 assessed as membrane potential/size ratio at 0.25 to 1 times MIC after 1 hr […]; format: functional, organism-based
[10] = test system: Enterococcus faecalis; test: Antibacterial activity against vancomycin-susceptible Enterococcus faecalis JH2-2 assessed as increase in cell size at 1 times MIC after 30 to 90 mins by flow cytometric analysis relative to control; format: functional, organism-based
Method in brief: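 Exponentially growing cells at 10^5 CFU/ml in BHI broth at 37°C were exposed to 0.25× or 1× MIC and sampled at 30, 60 and 90 min. Untreated controls were run alongside. Cells were diluted to ca. 10^4 CFU/ml in PBS and gated on log forward scatter for 5,000 events. Runs were in triplicate, reported as mean % size increase versus control.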

[11] = test system: Enterococcus faecalis; test: Antibacterial activity against […] Enterococcus faecalis BM4316 assessed as change in CFU count at 1 times MIC after 30 to 90 mins; format: functional, organism-based; method in brief: as §1
[12] = test system: Enterococcus faecalis; test: Antibacterial activity against vancomycin-susceptible Enterococcus faecalis JH2-2 assessed as dismorphic bacterial chains at 1 times MIC after 1 hr using BacLight Live/Dead kit by confocal microscopy
[13] = test system: Enterococcus faecalis; test: Antibacterial activity against […] Enterococcus faecalis BM4275 assessed as increase in cell size at 1 times MIC after 30 to 90 mins by flow cytometric analysis relative to control; format: functional, organism-based; method in brief: as §3
[14] = test system: Enterococcus faecalis; test: Antibacterial activity against vancomycin-susceptible Enterococcus faecalis JH2-2 assessed as decrease in bacterial count at 4 times MIC after 180 mins using BHI broth; format: functional, organism-based; method in brief: as §2
[15] = test system: Enterococcus faecalis; test: Antibacterial activity against […] Enterococcus faecalis BM4316 assessed as increase in cell size at 1 times MIC after 30 to 90 mins by flow cytometric analysis relative to control; format: functional, organism-based; method in brief: as §3
[16] = test system: Enterococcus faecalis; test: Antibacterial activity against […] Enterococcus faecalis BM4316 using BHI broth by macrodilution method; format: functional
Method in brief: (§4)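 Macrodilution per CLSI in BHI broth at 37°C, with 50 μg/ml free Ca2+ for daptomycin; MIC read as lowest concentration with no growth after 1 day.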

[17] = test system: Enterococcus faecalis; test: Antibacterial activity against […] Enterococcus faecalis BM4316 assessed as membrane potential/size ratio at 0.25 to 1 times MIC after 1 hr […]; format: functional, organism-based
[18] = test system: Enterococcus faecalis; test: Antibacterial activity against […] Enterococcus faecalis BM4275 using BHI broth by macrodilution method; format: functional; method in brief: as §4
[19] = test system: Enterococcus faecalis; test: Drug uptake in vancomycin[…]-type Enterococcus faecalis BM4316 assessed as red-fluorescent bacteria at 1 times MIC after 1 hr by confocal microscopy
[20] = test system: Staphylococcus aureus; test: Antibacterial activity against Staphylococcus aureus ATCC 29213 assessed as cells with altered cell wall morphology at 8 times MIC after 60 mins; format: functional
[21] = test system: Enterococcus faecalis; test: Antibacterial activity against […] Enterococcus faecalis BM4275 assessed as decrease in bacterial count at 4 times MIC after 180 mins using BHI broth; format: functional, organism-based; method in brief: as §2
[22] = test system: Enterococcus faecalis; test: Antibacterial activity against vancomycin-susceptible Enterococcus faecalis JH2-2 assessed as increase in cell size at 0.25 times MIC after 30 to 90 mins by flow cytometric analysis relative to control; format: functional, organism-based; method in brief: as §3
[23] = test system: Enterococcus faecalis; test: Antibacterial activity against […] Enterococcus faecalis BM4316 assessed as increase in cell size at 0.25 times MIC after 30 to 90 mins by flow cytometric analysis relative to control; format: functional, organism-based; method in brief: as §3
[24] = test system: Enterococcus faecalis; test: Antibacterial activity against vancomycin-susceptible Enterococcus faecalis JH2-2 using BHI broth by macrodilution method; format: functional; method in brief: as §4
[25] = test system: Enterococcus faecalis; test: Drug uptake in vancomycin[…]-type Enterococcus faecalis BM4275 assessed as red-fluorescent bacteria at 1 times MIC after 1 hr by confocal microscopy

Row | SMILES | Activity [2] | Activity [4] | Activity [5] | Activity [6] | Activity [7] | Drug uptake [8] | Activity [9] | Activity [10] | Activity [12] | Activity [14] | Activity [16] | Activity [17] | Activity [18] | Drug uptake [19] | Activity [21] | Activity [22] | Activity [23] | Activity [24] | Drug uptake [25] | further results
1 | CCCCCCCCCC(=O)N[C@@H](Cc1c[nH]c2ccccc12)C(=O)N[C@H](CC(N)=O)C(=O)N[C@@H](CC(=O)O)C(=O)N[C@@H]1C(=O)NCC(=O)N[C@@H](CCCN)C(=O)N[C@@H](CC(=O)O)C(=O)N[C@H](C)C(=O)N[C@@H](CC(=O)O)C(=O)NCC(=O)N[C@H](CO)C(=O)N[C@@H]([C@H](C)CC(=O)O)C(=O)N[C@@H](CC(=O)c2ccccc2N)C(=O)O[C@@H]1C | Active | inactive | Active | Active | Active | Active | inactive | Active | Active | Active | 2 µg/mL | inactive | 2 µg/mL | Active | Active | Active | Active | 2 µg/mL | Active | Activity [1]: Active; Activity [3]: Active; Activity [11]: Active; Activity [13]: Active; Activity [15]: Active; Activity [20]: >90%
2 | CN[C@H](CC(C)C)C(=O)N[C@H]1C(=O)N[C@@H](CC(N)=O)C(=O)N[C@H]2C(=O)N[C@H]3C(=O)N[C@H](C(=O)N[C@H](C(=O)O)c4cc(O)cc(O)c4-c4cc3ccc4O)[C@H](O)c3ccc(c(Cl)c3)Oc3cc2cc(c3O[C@@H]2O[C@H](CO)[C@@H](O)[C@H](O)[C@H]2O[C@H]2C[C@](C)(NCCCCNc3cc(C(F)(F)F)nc4cc(Cl)ccc34)[C@H](O)[C@H](C)O2)Oc2ccc(cc2Cl)[C@H]1O [listing 1 of 2 here] |  |  |  |  |  |  |  |  |  |  | 4 µg/mL |  | 2 µg/mL |  |  |  |  | 0.5 µg/mL |  | 
3 | CCCCCCCCCCNCCN[C@@]1(C)C[C@H](O[C@H]2[C@H](Oc3c4cc5cc3Oc3ccc(cc3Cl)[C@@H](O)[C@@H](NC(=O)[C@@H](CC(C)C)NC)C(=O)N[C@@H](CC(N)=O)C(=O)N[C@H]5C(=O)N[C@H]3C(=O)N[C@H](C(=O)N[C@H](C(=O)O)c5cc(O)c(CNCP(=O)(O)O)c(O)c5-c5cc3ccc5O)[C@H](O)c3ccc(c(Cl)c3)O4)O[C@H](CO)[C@@H](O)[C@@H]2O)O[C@@H](C)[C@H]1O [TELAVANCIN] | inactive | inactive | Active | inactive | Active | Active | inactive |  | inactive | Active | 4 µg/mL | inactive | 1 µg/mL | Active | Active | Active | Active | 1 µg/mL | Active | 
4 | CN[C@H](CC(C)C)C(=O)N[C@H]1C(=O)N[C@@H](CC(N)=O)C(=O)N[C@H]2C(=O)N[C@H]3C(=O)N[C@H](C(=O)N[C@H](C(=O)O)c4cc(O)cc(O)c4-c4cc3ccc4O)[C@H](O)c3ccc(c(Cl)c3)Oc3cc2cc(c3O[C@@H]2O[C@H](CO)[C@@H](O)[C@H](O)[C@H]2O[C@H]2C[C@](C)(NCCCCNc3cc(C(F)(F)F)nc4cc(Cl)ccc34)[C@H](O)[C@H](C)O2)Oc2ccc(cc2Cl)[C@H]1O [listing 2 of 2 here] |  |  |  |  |  | Active |  |  |  |  |  |  |  | Active |  |  |  |  | Active | 
5 | CN[C@H](CC(C)C)C(=O)N[C@H]1C(=O)N[C@@H](CC(N)=O)C(=O)N[C@H]2C(=O)N[C@H]3C(=O)N[C@H](C(=O)N[C@H](C(=O)O)c4cc(O)cc(O)c4-c4cc3ccc4O)[C@H](O)c3ccc(c(Cl)c3)Oc3cc2cc(c3O[C@@H]2O[C@H](CO)[C@@H](O)[C@H](O)[C@H]2O[C@H]2C[C@](C)(N)[C@H](O)[C@H](C)O2)Oc2ccc(cc2Cl)[C@H]1O [VANCOMYCIN] | inactive | inactive | Active | inactive |  | Active | inactive | Active | inactive | Active | 512 µg/mL | inactive | 256 µg/mL | Active | Active | Active |  | 4 µg/mL | Active | 
6 | CN[C@H](CC(C)C)C(=O)N[C@H]1C(=O)N[C@@H](CC(N)=O)C(=O)N[C@H]2C(=O)N[C@H]3C(=O)N[C@H](C(=O)N[C@@H](C(=O)O)c4cc(O)cc(O)c4-c4cc3ccc4O)[C@H](O)c3ccc(c(Cl)c3)Oc3cc2cc(c3O[C@@H]2O[C@H](CO)[C@@H](O)[C@H](O)[C@H]2O[C@H]2C[C@](C)(NCCCCNc3cc(C(F)(F)F)nc4cc(Cl)ccc34)[C@H](O)[C@H](C)O2)Oc2ccc(cc2Cl)[C@H]1O | inactive | inactive | Active | inactive |  |  | inactive |  | inactive | Active |  | inactive |  |  | Active | Active | Active |  |  | 
